Data published in ChEMBL document CHEMBL3792302, “N-Phenyl indole derivatives as AT1 antagonists with anti-hypertension activities: Design, synthesis and biological evaluation” (Eur J Med Chem, 2016).
Active and inactive are the calls of the source. The rule behind the calls is not given here.

Key:
Rattus norvegicus [1] = assay: Antihypertensive activity in SHR rat assessed as reduction in mean blood pressure at 10 mg/kg, po measured upto 24 hrs post dosing; assay type: functional
How it was run: (§1)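 Spontaneously hypertensive rats received test agents orally at 5 or 10 mg/kg, with losartan and telmisartan at 10 mg/kg as references. Mean blood pressure was tracked for over 24 h after dosing and compared with a negative control group. Significance versus control was set at p<0.05 and p<0.01.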

Rattus norvegicus [2] = organism: Rattus norvegicus; assay: (§2) Displacement of [125I]-Sar1,Ile8-angiotensin 2 from AT1 receptor in Sprague-Dawley rat vascular smooth muscle cells after 150 mins by gamma counting analysis
How it was run: (§3)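 Competition radioligand binding to the AT1 receptor was run on vascular smooth muscle cells with [125I]-AII as the labelled ligand. Affinity is reported as IC50 and Ki, given as ± SEM.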

[3] = as §2; how it was run: as §3
Rattus norvegicus [4] = assay: Antihypertensive activity in SHR rat assessed as reduction in mean blood pressure at 5 mg/kg, po measured upto 24 hrs post dosing; assay type: functional, organism-based; how it was run: as §1
Mus musculus [5] = assay: Acute toxicity in ICR mouse assessed as aggressiveness at 307.20 mg/kg, ig administered daily for 2 weeks measured during compound dosing; assay type: organism-based; settings: in vivo, po, 307.2 mg/kg, 336 h
How it was run: (§4)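 Mice were given single-compound dose groups of 307.20, 384.00, 480.00, 600.00, 750.00 and 937 mg/kg. Body weight of survivors was checked after 2 weeks. Mortality (%) was scored per dose group, and LD50 with 95% confidence interval was derived from log(dose) versus mortality.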

Mus musculus [6] = assay: Acute toxicity in ICR mouse assessed as mobility at 307.20 mg/kg, ig administered daily for 2 weeks measured during compound dosing; assay type: organism-based; settings: in vivo, po, 307.2 mg/kg, 336 h; how it was run: as §4
[7] = Acute toxicity in intragastrically dosed ICR mouse assessed as mortality administered daily for 2 weeks measured during compound dosing; assay type: organism-based; settings: in vivo, po; how it was run: as §4
[8] = Acute toxicity in ICR mouse assessed as mortality at 937 mg/kg, ig administered daily for 2 weeks measured during compound dosing; assay type: organism-based; settings: in vivo, po; how it was run: as §4
Mus musculus [9] = assay: Acute toxicity in ICR mouse assessed as respiratory movements at 384 mg/kg, ig administered daily for 2 weeks measured during compound dosing; assay type: organism-based; settings: in vivo, po, 336 h; how it was run: as §4
Mus musculus [10] = assay: Acute toxicity in ICR mouse assessed as hyperthyroidism at 480 to 937 mg/kg, ig administered daily for 2 weeks measured after 6 hrs post last dose; settings: in vivo, po
Rattus norvegicus [11] = assay: Antihypertensive activity in po dosed SHR rat assessed as reduction in mean blood pressure measured upto 24 hrs post dosing; assay type: functional, organism-based
How it was run: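 In spontaneously hypertensive rats, test compounds were given orally at 5 and 10 mg/kg, with losartan and telmisartan references at 10 mg/kg. Mean blood pressure was followed over time to beyond 24 h post-dose and compared with a negative control group. Significance was set at p<0.05 and p<0.01.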

Mus musculus [12] = assay: Acute toxicity in ICR mouse assessed as skin changes at 307.20 mg/kg, ig administered daily for 2 weeks measured during compound dosing; assay type: organism-based; settings: in vivo, po, 307.2 mg/kg, 336 h; how it was run: as §4
[13] = Acute toxicity in ICR mouse assessed as mortality at 384 mg/kg, ig administered daily for 2 weeks measured during compound dosing; assay type: organism-based; settings: in vivo, po; how it was run: as §4
[14] = Acute toxicity in ICR mouse assessed as mortality at 480 mg/kg, ig administered daily for 2 weeks measured during compound dosing; assay type: organism-based; settings: in vivo, po; how it was run: as §4
[15] = Acute toxicity in ICR mouse assessed as mortality at 600 mg/kg, ig administered daily for 2 weeks measured during compound dosing; assay type: organism-based; settings: in vivo, po; how it was run: as §4
Mus musculus [16] = assay: Acute toxicity in ICR mouse assessed as change in body weight at 307.20 to 937 mg/kg, ig administered daily for 2 weeks during compound dosing; assay type: organism-based; settings: in vivo, po, 336 h; how it was run: as §4
[17] = Acute toxicity in ICR mouse assessed as mortality at 750 mg/kg, ig administered daily for 2 weeks measured during compound dosing; assay type: organism-based; settings: in vivo, po; how it was run: as §4
Mus musculus [18] = assay: Acute toxicity in ICR mouse assessed as mobility at 384 mg/kg, ig administered daily for 2 weeks measured during compound dosing; assay type: organism-based; settings: in vivo, po, 336 h; how it was run: as §4
Mus musculus [19] = assay: Acute toxicity in ICR mouse assessed as obvious untoward reaction at 307.20 to 937, ig administered daily for 2 weeks during compound dosing; assay type: organism-based; settings: in vivo, po, 336 h; how it was run: as §4
Mus musculus [20] = assay: Acute toxicity in ICR mouse assessed as pathological changes in organs and tissues at 307.20 to 937, ig administered daily for 2 weeks measured on fifteenth day; assay type: organism-based; settings: in vivo, po, 336 h
[21] = Acute toxicity in ICR mouse assessed as mortality at 307.20 mg/kg, ig administered daily for 2 weeks measured during compound dosing; assay type: organism-based; settings: in vivo, po, 307.2 mg/kg; how it was run: as §4
Rattus norvegicus [22] = assay: Antihypertensive activity in SHR rat assessed as reduction in mean blood pressure at 10 mg/kg, po measured after 6 hrs post dosing; assay type: functional; how it was run: as §1
Mus musculus [23] = assay: Acute toxicity in ICR mouse assessed as respiratory movements at 307.20 mg/kg, ig administered daily for 2 weeks measured during compound dosing; assay type: organism-based; settings: in vivo, po, 307.2 mg/kg, 336 h; how it was run: as §4
Mus musculus [24] = assay: Acute toxicity in ICR mouse assessed as skin changes at 384 mg/kg, ig administered daily for 2 weeks measured during compound dosing; assay type: organism-based; settings: in vivo, po, 336 h; how it was run: as §4
Mus musculus [25] = assay: Acute toxicity in ICR mouse assessed as aggressiveness at 384 mg/kg, ig administered daily for 2 weeks measured during compound dosing; assay type: organism-based; settings: in vivo, po, 336 h; how it was run: as §4

CCCc1nc2c(C)cc(-c3nc4ccccc4n3C)cc2n1Cc1ccc(-c2ccccc2C(=O)O)cc1 [TELMISARTAN]
Activity (Rattus norvegicus [1]): Active
Activity (Rattus norvegicus [2]): Dose-dependent effect
IC50 [3]: 3.8 nM
Ki [3]: 2.75 nM

CCCc1nc2c(C)cc(-c3nc4ccccc4n3C)cc2n1Cc1ccc2c(ccn2-c2ccccc2C(=O)O)c1
Activity (Rattus norvegicus [4]): Active
Activity (Rattus norvegicus [1]): Active
Activity (Rattus norvegicus [2]): Dose-dependent effect
IC50 [3]: 3.76 nM
Ki [3]: 2.35 nM

CCCc1nc2c(C)cc(-c3nc4ccccc4n3C)cc2n1Cc1cccc2c1ccn2-c1ccccc1-c1nnn[nH]1
Activity (Rattus norvegicus [4]): Active
Activity (Rattus norvegicus [1]): Active
Activity (Rattus norvegicus [2]): Dose-dependent effect
IC50 [3]: 3.39 nM
Ki [3]: 2.12 nM

CCCCCc1nc2c(C)cc(-c3nc4ccccc4n3C)cc2n1Cc1ccc2c(ccn2-c2ccccc2C(=O)O)c1
Activity (Rattus norvegicus [1]): 53 mmHg
Activity (Rattus norvegicus [2]): Dose-dependent effect
IC50 [3]: 0.92 nM
Ki [3]: 0.67 nM

CCCCc1nc2c(C)cc(-c3nc4ccccc4n3C)cc2n1Cc1cccc2c1ccn2-c1ccccc1C(=O)O
Activity (Rattus norvegicus [4]): inactive
Activity (Rattus norvegicus [1]): inactive
Activity (Rattus norvegicus [2]): Dose-dependent effect
IC50 [3]: 2.61 nM
Ki [3]: 1.63 nM

CCCCc1nc(Cl)c(CO)n1Cc1ccc(-c2ccccc2-c2nnn[nH]2)cc1 [LOSARTAN]
Activity (Rattus norvegicus [1]): 43 mmHg
Activity (Rattus norvegicus [2]): Dose-dependent effect
IC50 [3]: 20.1 nM
Ki [3]: 13.1 nM

CCc1nc2c(C)cc(-c3nc4ccccc4n3C)cc2n1Cc1cccc2c1ccn2-c1ccccc1C(=O)O
Activity (Rattus norvegicus [4]): Active
Activity (Rattus norvegicus [1]): Active
Activity (Rattus norvegicus [2]): Dose-dependent effect
IC50 [3]: 1.83 nM
Ki [3]: 1.14 nM

CCCCc1nc2c(C)cc(-c3ccccn3)cc2n1Cc1cccc2c1ccn2-c1ccccc1C(=O)O
Activity (Rattus norvegicus [4]): Active
Activity (Rattus norvegicus [1]): Active
Activity (Rattus norvegicus [2]): Dose-dependent effect
IC50 [3]: 5.63 nM
Ki [3]: 4.08 nM

Cc1cc(-c2nc3ccccc3n2C)cc2c1nc(C)n2Cc1cccc2c1ccn2-c1ccccc1C(=O)O
Activity (Rattus norvegicus [4]): inactive
Activity (Rattus norvegicus [1]): inactive
Activity (Rattus norvegicus [2]): Dose-dependent effect
IC50 [3]: 7.46 nM
Ki [3]: 4.66 nM

CCCCc1nc2c(C)cc(-c3ccccn3)cc2n1Cc1ccc2c(ccn2-c2ccccc2C(=O)O)c1
Activity (Rattus norvegicus [4]): inactive
Activity (Rattus norvegicus [1]): inactive
Activity (Rattus norvegicus [2]): Dose-dependent effect
IC50 [3]: 5.61 nM
Ki [3]: 4.06 nM

CCCCCc1nc2c(C)cc(-c3nc4ccccc4n3C)cc2n1Cc1cccc2c1ccn2-c1ccccc1C(=O)O
Activity (Rattus norvegicus [4]): inactive
Activity (Rattus norvegicus [1]): inactive
Activity (Rattus norvegicus [2]): Dose-dependent effect
IC50 [3]: 11.3 nM
Ki [3]: 7.06 nM

CCCCc1nc2c(C)cc(-c3nc4ccccc4n3C)cc2n1Cc1ccc2c(ccn2-c2ccccc2C(=O)O)c1
Activity (Rattus norvegicus [4]): Active
Activity (Rattus norvegicus [1]): Active
Activity (Rattus norvegicus [2]): Dose-dependent effect
IC50 [3]: 2.23 nM
Ki [3]: 1.39 nM

CCCc1nc2c(C)cc(-c3ccccn3)cc2n1Cc1cccc2c1ccn2-c1ccccc1C(=O)O
Activity (Rattus norvegicus [4]): Active
Activity (Rattus norvegicus [1]): Active
Activity (Rattus norvegicus [2]): Dose-dependent effect
IC50 [3]: 4.7 nM
Ki [3]: 3.4 nM

CCCc1nc2c(C)cc(-c3ccccn3)cc2n1Cc1ccc2c(ccn2-c2ccccc2C(=O)O)c1
Activity (Rattus norvegicus [1]): 43 mmHg
Activity (Rattus norvegicus [2]): Dose-dependent effect
IC50 [3]: 3.27 nM
Ki [3]: 2.37 nM

CCc1nc2c(C)cc(-c3ccccn3)cc2n1Cc1cccc2c1ccn2-c1ccccc1C(=O)O
Activity (Rattus norvegicus [4]): Active
Activity (Rattus norvegicus [1]): Active
Activity (Rattus norvegicus [2]): Dose-dependent effect
IC50 [3]: 3.55 nM
Ki [3]: 2.57 nM

Cc1cc(-c2nc3ccccc3n2C)cc2c1nc(C)n2Cc1ccc2c(ccn2-c2ccccc2C(=O)O)c1
Activity (Rattus norvegicus [1]): 44 mmHg
Activity (Rattus norvegicus [2]): Dose-dependent effect
IC50 [3]: 8.25 nM
Ki [3]: 5.13 nM

CCc1nc2c(C)cc(-c3ccccn3)cc2n1Cc1ccc2c(ccn2-c2ccccc2C(=O)O)c1
Activity (Rattus norvegicus [1]): 42 mmHg
Activity (Rattus norvegicus [2]): Dose-dependent effect
IC50 [3]: 1.17 nM
Ki [3]: 0.84 nM

CCCc1nc2c(C)cc(-c3nc4ccccc4n3C)cc2n1Cc1cccc2c1ccn2-c1ccccc1C(=O)O
Activity (Mus musculus [5]): Non-toxic
Activity (Mus musculus [6]): Non-toxic
LD50 at 336 h [7]: 526 mg/kg
mortality at 336 h [8]: 100%
Activity (Mus musculus [9]): Non-toxic
Activity (Rattus norvegicus [4]): Active
Activity (Mus musculus [10]): Toxic
Activity (Rattus norvegicus [11]): Dose-dependent effect
Activity (Rattus norvegicus [1]): Active
Activity (Mus musculus [12]): Non-toxic
mortality at 336 h [13]: 10%
mortality at 336 h [14]: 50%
mortality at 336 h [15]: 60%
Activity (Mus musculus [16]): Non-toxic
mortality at 336 h [17]: 90%
Activity (Mus musculus [18]): Non-toxic
Activity (Mus musculus [19]): Non-toxic
Activity (Mus musculus [20]): Non-toxic
Activity (Rattus norvegicus [2]): Dose-dependent effect
IC50 [3]: 0.36 nM
Ki [3]: 0.23 nM
mortality at 336 h [21]: 0%
Activity (Rattus norvegicus [22]): 64 mmHg
Activity (Mus musculus [23]): Non-toxic
Activity (Mus musculus [24]): Non-toxic
Activity (Mus musculus [25]): Non-toxic

CCc1nc2c(C)cc(-c3nc4ccccc4n3C)cc2n1Cc1ccc2c(ccn2-c2ccccc2C(=O)O)c1
Activity (Rattus norvegicus [4]): inactive
Activity (Rattus norvegicus [1]): inactive
Activity (Rattus norvegicus [2]): Dose-dependent effect
IC50 [3]: 13.1 nM
Ki [3]: 8.16 nM
